# Measured values as given in ChEMBL document CHEMBL1932985, “Identification of biaryl sulfone derivatives as antagonists of the histamine H₃ receptor: discovery of (R)-1-(2-(4'-(3-methoxypropylsulfonyl)biphenyl-4-yl)ethyl)-2-methylpyrrolidine (APD916)” (Bioorg Med Chem Lett, 2012).
# pIC50, pKi: −log10 of the molar value.
# Tests used:
# Cytochrome P450 2C9 = Cytochrome P450 2C9 (Homo sapiens, UniProt P11712); assay: Inhibition of CYP2C9; type: ADME
# Method in brief: (§1)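 Inhibition tested against five major CYP isoforms; IC50 determined.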
# [1] = Oral bioavailability in Sprague-Dawley rat at 3 mg/kg by LC-MS/MS analysis; type: ADME, organism-based; conditions: in vivo
# Method in brief: (§2)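 Rat PK after IV and PO dosing; plasma Cmax, Tmax, IV half-life and Vss determined; oral bioavailability from AUCpo/AUCiv. Metabolite exposure determined after a 3 mg/kg PO parent dose.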
# [2] = Half life in monkey at 3 mg/kg, po by LC-MS/MS analysis; type: ADME, organism-based, Macaca mulatta; parameters: dose 3 mg/kg, route oral; conditions: rhesus monkey, in vivo
# [3] = Ratio of drug level in brain to plasma in Sprague-Dawley rat at 3 mg/kg, po and iv after 0.75 to 3 hrs by LC-MS/MS analysis; type: ADME, organism-based; parameters: dose 3 mg/kg, route oral; conditions: read-out: BPR
# Method in brief: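 Brain (µg/mg) and plasma (µg/mL) levels were measured after oral dosing, with three rats per time point. The b/p ratio was the mean of the nine individual ratios.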
# hERG (KCNH2) = hERG (KCNH2) (Homo sapiens, UniProt Q12809); assay: Inhibition of human ERG at 3 uM by patch-clamp assay
# Sequence of hERG (KCNH2) (Q12809 whole entry): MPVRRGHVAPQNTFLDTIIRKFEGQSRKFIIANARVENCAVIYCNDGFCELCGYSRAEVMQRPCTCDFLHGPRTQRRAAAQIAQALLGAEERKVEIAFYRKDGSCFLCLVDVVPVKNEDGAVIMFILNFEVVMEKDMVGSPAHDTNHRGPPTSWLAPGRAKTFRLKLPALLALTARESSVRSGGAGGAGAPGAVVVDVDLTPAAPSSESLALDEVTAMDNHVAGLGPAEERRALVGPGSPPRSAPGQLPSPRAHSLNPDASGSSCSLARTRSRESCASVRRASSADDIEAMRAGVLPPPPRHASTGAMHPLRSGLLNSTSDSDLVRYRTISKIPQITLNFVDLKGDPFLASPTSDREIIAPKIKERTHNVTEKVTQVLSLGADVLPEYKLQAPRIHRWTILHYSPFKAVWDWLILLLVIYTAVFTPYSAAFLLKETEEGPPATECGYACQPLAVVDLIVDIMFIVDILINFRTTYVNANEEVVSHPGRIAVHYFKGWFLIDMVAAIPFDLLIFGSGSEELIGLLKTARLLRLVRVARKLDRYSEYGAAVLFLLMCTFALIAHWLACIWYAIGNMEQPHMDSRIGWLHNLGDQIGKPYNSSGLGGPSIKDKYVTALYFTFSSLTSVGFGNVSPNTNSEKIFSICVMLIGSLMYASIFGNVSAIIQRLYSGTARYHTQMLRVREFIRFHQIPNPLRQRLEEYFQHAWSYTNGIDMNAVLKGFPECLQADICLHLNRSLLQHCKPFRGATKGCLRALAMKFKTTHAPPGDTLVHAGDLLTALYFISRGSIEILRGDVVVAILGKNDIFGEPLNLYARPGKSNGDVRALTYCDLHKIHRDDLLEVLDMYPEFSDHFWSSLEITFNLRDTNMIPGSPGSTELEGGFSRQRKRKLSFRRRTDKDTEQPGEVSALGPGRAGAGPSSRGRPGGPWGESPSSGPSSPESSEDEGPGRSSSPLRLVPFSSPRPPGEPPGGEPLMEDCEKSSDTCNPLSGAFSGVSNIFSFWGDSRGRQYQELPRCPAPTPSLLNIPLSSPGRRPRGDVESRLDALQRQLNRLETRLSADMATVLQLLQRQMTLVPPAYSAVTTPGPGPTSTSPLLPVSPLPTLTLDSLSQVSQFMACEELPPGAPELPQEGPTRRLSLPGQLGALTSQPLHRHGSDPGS
# [4] = Cmax in Sprague-Dawley rat at 3 mg/kg, po by LC-MS/MS analysis; type: ADME, organism-based; parameters: dose 3 mg/kg, route oral; conditions: in vivo; method in brief: as §2
# [5] = Half life in Sprague-Dawley rat at 3 mg/kg, iv by LC-MS/MS analysis; type: ADME, organism-based; parameters: dose 3 mg/kg, route intravenous; conditions: in vivo; method in brief: as §2
# [6] = Tmax in dog at 3 mg/kg, po by LC-MS/MS analysis; type: ADME, organism-based, Canis lupus familiaris; parameters: dose 3 mg/kg, route oral; conditions: in vivo
# Rattus norvegicus [7] = assay: Volume of distribution at steady state in Sprague-Dawley rat at 3 mg/kg, po and iv by LC-MS/MS analysis; type: ADME, organism-based; parameters: dose 3 mg/kg, route oral; conditions: in vivo
# Method in brief: (§3)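 Rats were given the compound both IV and PO in a routine PK study. Tmax came from the PO arm and Vss from the IV arm.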
# [8] = Half life in Sprague-Dawley rat at 3 mg/kg, po by LC-MS/MS analysis; type: ADME, organism-based; parameters: dose 3 mg/kg, route oral; conditions: in vivo
# [9] = Oral bioavailability in mouse at 3 mg/kg by LC-MS/MS analysis; type: ADME, organism-based; conditions: in vivo
# [10] = Cmax in Sprague-Dawley rat plasma at 3 mg/kg, po and iv by LC-MS/MS analysis; type: ADME, organism-based; parameters: dose 3 mg/kg, route oral; method in brief: as §2
# Salmonella typhimurium = assay: Mutagenic activity in Salmonella Typhimurium by micro-Ames assay; type: toxicity, organism-based; conditions: salmonella enterica subsp. enterica serovar typhimurium
# [11] = Oral bioavailability in dog at 3 mg/kg by LC-MS/MS analysis; type: ADME, organism-based, Canis lupus familiaris; conditions: in vivo
# [12] = Clearance in dog at 3 mg/kg, po by LC-MS/MS analysis; type: ADME, organism-based, Canis lupus familiaris; parameters: dose 3 mg/kg, route oral; conditions: in vivo
# Rhesus monkey [13] = assay: Volume of distribution at steady state in monkey at 3 mg/kg, po by LC-MS/MS analysis; type: ADME, organism-based, Macaca mulatta; parameters: dose 3 mg/kg, route oral; conditions: in vivo
# [14] = Drug uptake in Sprague-Dawley rat brain at 0.3 mg/kg, po after 1 hr; type: ADME, organism-based; parameters: dose 0.3 mg/kg, route oral
# Method in brief: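 Whole-brain concentration measured 1 h after a 0.3 mg/kg oral dose in rat, the time coinciding with the drinking measurement; expressed […].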
# Rattus norvegicus [15] = assay: Inhibition of RAMH-induced dipsogenia in po dosed Sprague-Dawley rat administered 30 mins prior to RAMH challenge measured up to 20 mins; type: functional; conditions: read-out: MED
# Method in brief: (§4)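 Rats given compound orally 0.5 h (or, for duration of action, at selected times up to 6 h) before RAMH 10 mg/kg SC; water consumed over 20 min measured. Screening doses 1 or 0.3 mg/kg PO, also 0.1 mg/kg; duration study at 0.6 mg/kg PO. MED = minimum dose fully inhibiting drinking; means ± SEM.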
# [16] = Cmax in dog at 3 mg/kg, po by LC-MS/MS analysis; type: ADME, organism-based, Canis lupus familiaris; parameters: dose 3 mg/kg, route oral; conditions: in vivo
# [17] = biological target: Voltage-gated inwardly rectifying potassium channel KCNH2 (Homo sapiens, UniProt Q12809); assay: Inhibition of human ERG by patch-clamp assay
# Sequence of Voltage-gated inwardly rectifying potassium channel KCNH2 (Q12809 whole entry): as above
# Histamine H3 receptor [18] = biological target: T1, Histamine H3 receptor (Homo sapiens, UniProt Q9Y5N1); assay: Inverse agonist activity at human cloned histamine H3 receptor by [35S]GTPgammaS binding assay; type: functional
# T1 sequence (Q9Y5N1 whole entry): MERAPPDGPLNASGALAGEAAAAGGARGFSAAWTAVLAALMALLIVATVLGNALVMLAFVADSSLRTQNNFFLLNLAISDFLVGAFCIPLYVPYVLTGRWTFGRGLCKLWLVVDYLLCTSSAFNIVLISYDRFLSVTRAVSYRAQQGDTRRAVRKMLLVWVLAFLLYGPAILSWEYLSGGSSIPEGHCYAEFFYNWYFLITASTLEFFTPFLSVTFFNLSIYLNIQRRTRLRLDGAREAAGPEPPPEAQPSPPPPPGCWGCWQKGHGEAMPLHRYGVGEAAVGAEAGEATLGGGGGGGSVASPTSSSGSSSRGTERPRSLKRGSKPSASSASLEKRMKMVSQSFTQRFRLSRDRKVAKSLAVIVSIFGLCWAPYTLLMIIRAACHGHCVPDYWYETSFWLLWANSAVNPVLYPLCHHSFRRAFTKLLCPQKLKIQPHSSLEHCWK
# Cytochrome P450 2C19 = Cytochrome P450 2C19 (Homo sapiens, UniProt P33261); assay: Inhibition of CYP2C19; type: ADME; method in brief: as §1
# Mus musculus [19] = assay: Volume of distribution at steady state in mouse at 3 mg/kg, po by LC-MS/MS analysis; type: ADME, organism-based; parameters: dose 3 mg/kg, route oral; conditions: in vivo
# [20] = Clearance in monkey at 3 mg/kg, po by LC-MS/MS analysis; type: ADME, organism-based, Macaca mulatta; parameters: dose 3 mg/kg, route oral; conditions: rhesus monkey, in vivo
# [21] = Plasma protein binding in human; type: ADME, cell-free; conditions: read-out: PPB (converted)
# [22] = Cmax in mouse at 3 mg/kg, po by LC-MS/MS analysis; type: ADME, organism-based; parameters: dose 3 mg/kg, route oral; conditions: in vivo
# [23] = Clearance in Sprague-Dawley rat at 3 mg/kg, po by LC-MS/MS analysis; type: ADME, organism-based; parameters: dose 3 mg/kg, route oral; conditions: in vivo
# Histamine H3 receptor [24] = biological target: Histamine H3 receptor (Rattus norvegicus, UniProt Q9QYN8); assay: Displacement of N-[3H]-methylhistamine from histamine H3 receptor in rat cortex membranes; type: cell membranes, Membrane
# Sequence of Histamine H3 receptor (Rattus norvegicus, UniProt Q9QYN8) (Q9QYN8 whole entry): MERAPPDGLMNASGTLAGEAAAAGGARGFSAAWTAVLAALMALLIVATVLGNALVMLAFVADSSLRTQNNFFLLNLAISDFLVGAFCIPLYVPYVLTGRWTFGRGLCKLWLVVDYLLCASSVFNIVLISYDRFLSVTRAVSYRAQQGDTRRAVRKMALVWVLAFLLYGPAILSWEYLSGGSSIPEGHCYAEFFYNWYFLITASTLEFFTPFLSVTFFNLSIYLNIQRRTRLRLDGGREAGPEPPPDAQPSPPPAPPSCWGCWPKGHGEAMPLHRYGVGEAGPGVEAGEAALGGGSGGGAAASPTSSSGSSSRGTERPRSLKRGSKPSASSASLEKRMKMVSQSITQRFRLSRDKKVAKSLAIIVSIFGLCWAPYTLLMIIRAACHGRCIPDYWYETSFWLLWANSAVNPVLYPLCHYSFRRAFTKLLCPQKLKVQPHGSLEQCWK
# [25] = Half life in dog at 3 mg/kg, po by LC-MS/MS analysis; type: ADME, organism-based, Canis lupus familiaris; parameters: dose 3 mg/kg, route oral; conditions: in vivo
# [26] = Clearance in mouse at 3 mg/kg, po by LC-MS/MS analysis; type: ADME, organism-based; parameters: dose 3 mg/kg, route oral; conditions: in vivo
# [27] = Half life in mouse at 3 mg/kg, po by LC-MS/MS analysis; type: ADME, organism-based; parameters: dose 3 mg/kg, route oral; conditions: in vivo
# [28] = Cmax in monkey at 3 mg/kg, po by LC-MS/MS analysis; type: ADME, organism-based, Macaca mulatta; parameters: dose 3 mg/kg, route oral; conditions: rhesus monkey, in vivo
# Rattus norvegicus [29] = assay: Hepatic blood flow in Sprague-Dawley rat at 3 mg/kg, po by LC-MS/MS analysis; type: ADME, organism-based, Liver; parameters: dose 3 mg/kg, route oral; conditions: in vivo
# Rattus norvegicus [30] = assay: Volume of distribution at steady state in Sprague-Dawley rat at 3 mg/kg, po by LC-MS/MS analysis; type: ADME, organism-based; parameters: dose 3 mg/kg, route oral; conditions: in vivo
# Rhesus monkey [31] = assay: Hepatic blood flow in monkey at 3 mg/kg, po by LC-MS/MS analysis; type: ADME, organism-based, Macaca mulatta, Liver; parameters: dose 3 mg/kg, route oral; conditions: in vivo
# [32] = Tmax in mouse at 3 mg/kg, po by LC-MS/MS analysis; type: ADME, organism-based; parameters: dose 3 mg/kg, route oral; conditions: in vivo
# [33] = Plasma protein binding in rat; type: ADME, cell-free; conditions: read-out: PPB (converted)
# Canis familiaris [34] = assay: Volume of distribution at steady state in dog at 3 mg/kg, po by LC-MS/MS analysis; type: ADME, organism-based, Canis lupus familiaris; parameters: dose 3 mg/kg, route oral; conditions: in vivo
# Cytochrome P450 2D6 = Cytochrome P450 2D6 (Homo sapiens, UniProt P10635); assay: Inhibition of CYP2D6; type: ADME; method in brief: as §1
# Sequence of Cytochrome P450 2D6 (P10635 whole entry): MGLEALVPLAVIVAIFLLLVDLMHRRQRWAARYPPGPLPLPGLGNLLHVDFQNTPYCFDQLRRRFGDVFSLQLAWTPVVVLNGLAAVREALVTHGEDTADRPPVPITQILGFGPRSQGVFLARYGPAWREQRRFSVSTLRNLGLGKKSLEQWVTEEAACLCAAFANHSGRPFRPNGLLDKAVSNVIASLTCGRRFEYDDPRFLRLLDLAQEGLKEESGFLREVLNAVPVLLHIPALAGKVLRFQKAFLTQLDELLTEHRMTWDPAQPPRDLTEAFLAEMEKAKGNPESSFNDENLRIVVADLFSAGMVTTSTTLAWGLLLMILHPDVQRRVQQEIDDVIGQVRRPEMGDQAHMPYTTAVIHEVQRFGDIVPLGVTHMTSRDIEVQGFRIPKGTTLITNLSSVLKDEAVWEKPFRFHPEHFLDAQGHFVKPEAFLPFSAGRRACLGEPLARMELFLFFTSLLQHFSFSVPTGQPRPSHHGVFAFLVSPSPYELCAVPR
# Canis lupus familiaris [35] = assay: Cardiotoxicity in dog assessed as increase in mean arterial blood pressure at 10 to 30 mg/kg, po; conditions: in vivo
# Cytochrome P450 3A4 = Cytochrome P450 3A4 (Homo sapiens, UniProt P08684); assay: Inhibition of CYP3A4; type: ADME; method in brief: as §1
# Sequence of Cytochrome P450 3A4 (P08684 whole entry): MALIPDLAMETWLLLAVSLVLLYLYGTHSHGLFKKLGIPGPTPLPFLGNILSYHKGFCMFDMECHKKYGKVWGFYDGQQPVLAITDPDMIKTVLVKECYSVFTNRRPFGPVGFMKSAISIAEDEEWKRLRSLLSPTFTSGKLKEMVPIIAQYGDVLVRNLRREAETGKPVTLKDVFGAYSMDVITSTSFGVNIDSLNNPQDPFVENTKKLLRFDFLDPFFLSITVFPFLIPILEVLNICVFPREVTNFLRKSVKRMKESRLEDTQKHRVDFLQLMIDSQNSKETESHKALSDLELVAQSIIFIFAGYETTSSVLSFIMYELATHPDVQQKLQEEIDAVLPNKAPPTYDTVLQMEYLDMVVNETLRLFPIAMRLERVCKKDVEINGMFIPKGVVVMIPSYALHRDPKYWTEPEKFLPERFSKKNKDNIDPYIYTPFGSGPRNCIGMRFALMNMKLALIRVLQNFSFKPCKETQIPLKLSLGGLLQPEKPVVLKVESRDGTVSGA
# Rattus norvegicus [36] = assay: Inhibition of RAMH-induced dipsogenia in Sprague-Dawley rat at 0.6 mg/kg, po administered 6 hrs prior to RAMH challenge measured up to 20 mins; type: functional; method in brief: as §4
# Canis lupus familiaris [37] = assay: Cardiotoxicity in dog assessed as increase in mean arterial blood pressure at 10 to 30 mg/kg, po after 60 mins; conditions: in vivo, 1 h
# [38] = Oral bioavailability in monkey at 3 mg/kg by LC-MS/MS analysis; type: ADME, organism-based, Macaca mulatta; conditions: rhesus monkey, in vivo
# [39] = Tmax in Sprague-Dawley rat at 3 mg/kg, po and iv by LC-MS/MS analysis; type: ADME, organism-based; parameters: dose 3 mg/kg, route oral; conditions: in vivo; method in brief: as §3
# Histamine H3 receptor [40] = biological target: T1, Histamine H3 receptor; assay: Binding affinity to human cloned histamine H3 receptor
# Mus musculus [41] = assay: Hepatic blood flow in mouse at 3 mg/kg, po by LC-MS/MS analysis; type: ADME, organism-based, Liver; parameters: dose 3 mg/kg, route oral; conditions: in vivo
# [42] = Tmax in monkey at 3 mg/kg, po by LC-MS/MS analysis; type: ADME, organism-based, Macaca mulatta; parameters: dose 3 mg/kg, route oral; conditions: rhesus monkey, in vivo
# Cytochrome P450 1A2 = biological target: T2, Cytochrome P450 1A2 (Homo sapiens, UniProt P05177); assay: Inhibition of CYP1A2; type: ADME; method in brief: as §1
# T2 sequence (P05177 whole entry): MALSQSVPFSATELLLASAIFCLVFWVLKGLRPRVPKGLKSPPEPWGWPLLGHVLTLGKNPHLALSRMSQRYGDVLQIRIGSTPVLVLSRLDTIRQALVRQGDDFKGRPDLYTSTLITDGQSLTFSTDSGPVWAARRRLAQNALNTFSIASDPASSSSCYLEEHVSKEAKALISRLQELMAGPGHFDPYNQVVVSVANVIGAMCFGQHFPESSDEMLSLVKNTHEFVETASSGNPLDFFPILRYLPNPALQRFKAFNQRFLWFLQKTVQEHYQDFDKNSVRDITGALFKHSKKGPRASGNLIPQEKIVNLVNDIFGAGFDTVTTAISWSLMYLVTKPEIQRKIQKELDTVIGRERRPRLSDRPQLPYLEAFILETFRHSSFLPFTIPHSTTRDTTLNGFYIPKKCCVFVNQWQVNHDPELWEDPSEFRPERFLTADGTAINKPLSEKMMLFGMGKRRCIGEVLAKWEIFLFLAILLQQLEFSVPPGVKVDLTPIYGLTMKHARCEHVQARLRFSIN
# Canis familiaris [43] = assay: Hepatic blood flow in dog at 3 mg/kg, po by LC-MS/MS analysis; type: ADME, organism-based, Canis lupus familiaris, Liver; parameters: dose 3 mg/kg, route oral; conditions: in vivo
# Sequence of Cytochrome P450 2C9 (P11712 whole entry, canonical isoform): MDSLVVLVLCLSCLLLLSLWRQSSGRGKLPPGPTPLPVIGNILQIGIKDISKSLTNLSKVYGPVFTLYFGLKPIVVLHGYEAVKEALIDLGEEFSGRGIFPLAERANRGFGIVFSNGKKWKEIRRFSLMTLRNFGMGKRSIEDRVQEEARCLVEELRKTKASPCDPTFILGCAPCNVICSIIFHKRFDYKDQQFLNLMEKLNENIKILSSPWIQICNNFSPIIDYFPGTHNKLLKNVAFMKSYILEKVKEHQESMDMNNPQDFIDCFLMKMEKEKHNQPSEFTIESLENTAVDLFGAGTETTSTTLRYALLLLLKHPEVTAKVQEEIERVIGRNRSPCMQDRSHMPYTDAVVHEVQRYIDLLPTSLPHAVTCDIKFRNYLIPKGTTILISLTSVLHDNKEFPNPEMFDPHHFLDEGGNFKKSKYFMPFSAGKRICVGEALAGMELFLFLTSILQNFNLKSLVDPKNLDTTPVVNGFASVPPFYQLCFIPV
smiles,measurement,setting,value
COCCCS(=O)(=O)c1ccc(-c2ccc(CCN3CCC[C@H]3C)cc2)cc1,pIC50,Cytochrome P450 2C9,< 4.40
same,bioavailability,[1],27.3%
same,half-life,[2],6.9 h
same,Kp,[3],3.3
same,inhibition at 3 µM,hERG (KCNH2),14%
same,Cmax,[4],100 ng/mL
same,half-life,[5],1.9 h
same,Tmax,[6],0.8 h
same,Vdss,Rattus norvegicus [7],7.5 L/kg
same,half-life,[8],1.9 h
same,bioavailability,[9],35.4%
same,Cmax,[10],104 ng/mL
same,Activity,Salmonella typhimurium,Non-toxic
same,bioavailability,[11],100%
same,CL/F,[12],13.7 mL/min/kg
same,Vdss,Rhesus monkey [13],2.16 L/kg
same,concentration at 1 h,[14],17 ng/g
same,minimal effective dose,Rattus norvegicus [15],0.3 mg/kg
same,Cmax,[16],600 ng/mL
same,pIC50,[17],4.96
same,pIC50,Histamine H3 receptor [18],9.15
same,pIC50,Cytochrome P450 2C19,< 4.40
same,Vdss,Mus musculus [19],2.54 L/kg
same,CL/F,[20],6.17 mL/min/kg
same,fraction unbound,[21],0.26
same,Cmax,[22],80 ng/mL
same,CL/F,[23],74.3 mL/min/kg
same,pKi,Histamine H3 receptor [24],9.15
same,half-life,[25],5 h
same,CL/F,[26],72.7 mL/min/kg
same,half-life,[27],1.5 h
same,Cmax,[28],550 ng/mL
same,QH,Rattus norvegicus [29],106%
same,Vdss,Rattus norvegicus [30],7.54 L/kg
same,QH,Rhesus monkey [31],14%
same,Tmax,[32],1 h
same,fraction unbound,[33],0.26
same,Vdss,Canis familiaris [34],2.89 L/kg
same,pIC50,Cytochrome P450 2D6,< 4.40
same,Activity,Canis lupus familiaris [35],Toxic
same,pIC50,Cytochrome P450 3A4,< 4.40
same,inhibition in vivo at 0.6 mg/kg,Rattus norvegicus [36],< 20%
same,Activity,Canis lupus familiaris [37],Non-toxic
same,bioavailability,[38],67.5%
same,Tmax,[39],0.5 h
same,pKi,Histamine H3 receptor [40],8.38
same,QH,Mus musculus [41],78%
same,Tmax,[42],2.3 h
same,pIC50,Cytochrome P450 1A2,< 4.40
same,QH,Canis familiaris [43],43%
